SENP1 FRET inh: SENP1 (human) catalytic domain inhibition | inhibition, % at 10 µM | 0.21% of 360,000 active | recombinant SENP1 catalytic domain, CyPet-SUMO1-YPet FRET cleavage | Q9P0U3;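 active = inhibition at least 30% at 10 µM, raw YFP signal under a set limit, fluorescence ratio 0.5 to 1.5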
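Material: hSENP1 catalytic domain, recombinant; medium: Tris pH 8 with BME, BSA, NP40 and catalase; compound: single concentration of 10 µM compound, 0.5% DMSO final; technique: FRET read of cyan and yellow fluorescence; timing: 50 min enzyme reaction, room temperature, light-protected; reagent: SFCypet-SUMO1-SFYpet substrate at 25 nM; control set: no-enzyme low, enzyme-DMSO high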
SENP8 block-1: SENP8 protease inhibition | Q96LD8 | purified SENP8, Z-RLRGG-aminoluciferin cleavage, luminescence | inhibition, % at 10 µM | 1.2% of 330,000 active | AID 2540; in the data active = inhibition above about 50%
Target sequence (Q96LD8 whole entry, looked up): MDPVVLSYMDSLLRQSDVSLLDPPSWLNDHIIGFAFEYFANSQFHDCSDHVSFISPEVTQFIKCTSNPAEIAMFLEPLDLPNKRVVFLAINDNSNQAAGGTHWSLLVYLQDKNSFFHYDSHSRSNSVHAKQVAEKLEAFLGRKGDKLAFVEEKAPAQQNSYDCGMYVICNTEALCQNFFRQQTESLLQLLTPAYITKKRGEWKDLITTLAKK
SENP6 inh: blocks the human protease SENP6; inhibition, % at 10 µM; Recombinant SENP6 catalytic domain, aminoluciferin luminescence; AID 2599; Q9GZR1; 1.8% of 330,000 active;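 active = inhibition above about 50% at the single tested dose, limit read from the data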
Target sequence (Q9GZR1 628-1112 limits assumed): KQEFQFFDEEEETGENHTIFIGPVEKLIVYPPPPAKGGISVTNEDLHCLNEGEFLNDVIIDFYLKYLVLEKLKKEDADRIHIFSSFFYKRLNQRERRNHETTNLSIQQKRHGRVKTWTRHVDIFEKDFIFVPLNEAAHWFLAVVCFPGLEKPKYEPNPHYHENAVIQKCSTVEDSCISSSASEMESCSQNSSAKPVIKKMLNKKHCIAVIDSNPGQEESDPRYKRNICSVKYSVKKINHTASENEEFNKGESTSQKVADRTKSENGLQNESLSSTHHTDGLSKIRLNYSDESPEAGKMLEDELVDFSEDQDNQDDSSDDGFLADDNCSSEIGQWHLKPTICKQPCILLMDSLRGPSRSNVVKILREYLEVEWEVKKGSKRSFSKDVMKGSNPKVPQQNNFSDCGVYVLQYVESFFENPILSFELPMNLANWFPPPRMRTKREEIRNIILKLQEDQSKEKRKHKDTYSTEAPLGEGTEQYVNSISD
SENP7 inh: inhibitors of human SENP7 protease; inhibition, % at 5 µM; AID 434973; 1.5% of 330,000 active; recombinant SENP7, Z-RLRGG-aminoluciferin luminescence, 40 min; Q9BQF6;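 active = inhibition above about 50% at the single test dose, limit read from the data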
SENP8 block-2: SENP8 (human) protease inhibition; recombinant SENP8, Nedd8 substrate fluorescence; inhibition, % at 20 µM; 0.64% of 360,000 active; in the data active = inhibition mostly above about 40%, no sharp cut-off; inactive = mostly below about 27%
SENP8 conf: human SENP8 inhibition, confirmed; Recombinant SENP8, Z-RLRGG-aminoluciferin luminescence, 60 min; inhibition, % at 12.5 µM; shares compounds with SENP7 inh; 40% of 6,200 active; AID 488912;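 active = mean inhibition across replicates above about 50%, limit read from the data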
SENP6 conf: confirmation of human SENP6 protease inhibitors. 58% of 6,200 active. recombinant SENP6, Z-RLRGG-aminoluciferin luminescence. inhibition, % at 12.5 µM. shares compounds with SENP7 inh. AID 488915
SENP7 conf: human SENP7 inhibition, confirmed | recombinant SENP7, Z-RLRGG-aminoluciferin luminescence, 40 min | inhibition, % at 12.5 µM | shares compounds with SENP7 inh | 69% of 6,200 active
Casp3 select: caspase-3 inhibition (SENP selectivity assay) | shares compounds with SENP7 inh | purified caspase-3, Z-DEVD-aminoluciferin luminescence, 60 min | inhibition, % at 12.5 µM | 60% of 6,200 active;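 active = mean inhibition above about 50%, limit read from the data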
Luc interf: counter-screen for SENP inhibitors: luminescence interference; shares compounds with SENP7 inh; Pre-incubated SENP8/Z-RLRGG-aminoluciferin, luciferase luminescence interference; inhibition, % at 12.5 µM; 39% of 6,200 active; AID 488919;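 active = mean inhibition above about 50% when retested at one dose, limit read from the data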
Large screens that a line does not name were inactive (follow-up assays come after a bar, where shown). Rows were chosen to be rich in hits. Some 2.5% of all compounds tested hit in one or more screens of this group.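 Rule for the calls, unless noted: active = mean inhibition above about 50% in the one-dose retest (limit read from the data); inactive = the rest.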

Cc1ccc(NS(=O)(=O)c2ccc(-c3coc(C)n3)cc2)c(Cl)c1	none (no result: SENP8 block-1, SENP6 inh, SENP7 inh)
CC1=NN(C(N)=S)C(=O)C1N=Nc1cccc(C(=O)O)c1 (centres undefined)	SENP8 block-1 85, SENP6 inh 93, SENP7 inh 91 | SENP8 conf 92 | SENP6 conf 92 | SENP7 conf 100 | Casp3 select 84 | Luc interf inactive
c1csc(-c2nc(-c3ccc(-c4ccon4)s3)no2)c1	SENP6 inh 51, SENP7 inh 88 | SENP8 conf inactive | SENP6 conf inactive | SENP7 conf inactive | Casp3 select inactive | Luc interf inactive
O=C1S/C(=C\c2ccc(O)c([N+](=O)[O-])c2)C(=O)N1c1ccccc1Cl	none
Nc1[nH]n(-c2ccccc2)c(=O)c1N=Nc1ccccc1	SENP6 inh 72.1, SENP7 inh 67.0 | SENP8 conf inactive | SENP6 conf inactive | SENP7 conf 83.1 | Casp3 select inactive | Luc interf inactive
Cc1nn(Cc2ccccc2Cl)c(C)c1C(=O)NCc1ccco1	none
Cc1ccc(S(=O)(=O)/N=C2\C=C(Nc3cccc(C(=O)O)c3)C(=O)c3ccccc32)c(C)c1	SENP8 block-1 94, SENP6 inh 95, SENP7 inh 55, SENP8 block-2 81 | SENP8 conf 60 | SENP6 conf 97 | SENP7 conf inactive | Casp3 select inactive | Luc interf inactive
O=C(COC(=O)CSc1ccc(Cl)cc1)NCCc1ccccc1	none
C/C=C(\C)C(=O)N1CCC(C(=O)c2ccccc2)CC1	none
CC(C)(C)OC(=O)N1CCN(C(=O)c2[nH]cnc2C(=O)Nc2cccc(Cl)c2)CC1	none
C/C(N)=C(/C#N)C(=O)CSc1nc2scc(-c3ccccc3)c2c(=O)n1C	none
COc1ccc2occ(C(=O)c3ccccc3)c2c1	none
CCOC(=O)C1(C)CCCN(C(=O)CCc2ccccc2)C1 (centres undefined)	none (no result: SENP8 block-1, SENP6 inh, SENP7 inh)
C(=N\n1cnnc1)/c1nc2ccccc2[nH]1	none
O=C(Nc1ccc2c(c1)CCCN2C(=O)c1ccccc1)c1ccccc1Br	none
CC(=O)Oc1ccc2oc(/C=C/N(C)C)c([N+](=O)[O-])c2c1	none
Cn1c(=O)c2ncn(CC(=O)Nc3cccc(-c4nc5ccccc5s4)c3)c2n(C)c1=O	SENP8 block-1 60, SENP6 inh 72 | SENP8 conf inactive | SENP6 conf inactive | SENP7 conf 64 | Casp3 select inactive | Luc interf inactive
O=C(O)c1ccc(-c2nc(-c3cccc(C(F)(F)F)c3)cs2)cc1	none (no result: SENP8 block-1, SENP6 inh, SENP7 inh)
CCOc1ccc(N(C(C)C(=O)Nc2ccc(OC)cc2)S(C)(=O)=O)cc1 (centres undefined)	SENP7 inh 71 | SENP8 conf inactive | SENP6 conf inactive | SENP7 conf inactive | Casp3 select inactive | Luc interf inactive
CC(=O)Nc1cnc(NC(=O)c2cccc(F)c2)cc1C	none
O=C(O)c1cc(/C=C/c2ccc(N3CCOCC3)c([N+](=O)[O-])c2)nc2ccccc12	SENP8 block-1 53, SENP6 inh 77, SENP7 inh 63 | SENP8 conf 73 | SENP6 conf 68 | SENP7 conf 91 | Casp3 select 81 | Luc interf 71
COc1cccc(C(=O)Nc2ccccc2F)c1	none
Cc1ccc(Cn2c(C3CCCN3c3nc(-c4ccc(F)cc4)cs3)nc3cc(C(F)(F)F)ccc32)cc1 (centres undefined)	none
O=C(Nc1nc2ccccc2s1)c1cnccn1	SENP8 block-1 93.0, SENP6 inh 96.6 | SENP8 conf inactive | SENP6 conf 56.4 | SENP7 conf 75.7 | Casp3 select 79.1 | Luc interf inactive
CCOc1nc(-c2ccccc2)ccc1-c1noc(-c2cccs2)n1	none
Cc1ccc(-n2ncc3c(SCC(N)=O)ncnc32)cc1C	SENP8 block-1 57 | SENP8 conf inactive | SENP6 conf inactive | SENP7 conf inactive | Casp3 select inactive | Luc interf inactive
O=C(Nc1nc2c(F)cccc2s1)c1ccco1	SENP8 block-1 74.2, SENP6 inh 80.8, SENP7 inh 76.1 | SENP8 conf 80.2 | SENP6 conf 76.6 | SENP7 conf 93.8 | Casp3 select 84.0 | Luc interf inactive
O=C(Nc1nnc(SCc2ccccc2)s1)c1cccc([N+](=O)[O-])c1	SENP8 block-1 71, SENP6 inh 84 | SENP8 conf 68 | SENP6 conf 66 | SENP7 conf 83 | Casp3 select 53 | Luc interf inactive
CC(C)CC(OC(=O)c1nsc(Cl)c1Cl)C(=O)NCC1CCCO1 (centres undefined)	none
COc1ccc(/C=N/Nc2nnc(C)n2N)cc1OC(C)=O	none
O=C(CSc1nnc(Cc2ccccc2)n1-c1cccc(Cl)c1)NNC(=O)Cc1ccccc1	none
COc1nc(C)ccc1-c1noc(-c2ccco2)n1	SENP6 inh 70, SENP7 inh 61 | SENP8 conf 51 | SENP6 conf 57 | SENP7 conf 85 | Casp3 select 69 | Luc interf inactive
CCC(=NCc1ccccc1)c1c(C(F)(F)F)[nH]n(-c2nc3ccccc3s2)c1=O	SENP8 block-1 60, SENP6 inh 85, SENP7 inh 89 | SENP8 conf inactive | SENP6 conf inactive | SENP7 conf inactive | Casp3 select 64 | Luc interf inactive
O=C(Nc1ccc2c(c1)CCC2)Nc1ccc(F)cc1F	SENP7 inh 70.2 | SENP8 conf inactive | SENP6 conf inactive | SENP7 conf inactive | Casp3 select inactive | Luc interf inactive
Cc1sc(NC(=O)c2ccco2)nc1-c1ccccc1	SENP6 inh 51.2 | SENP8 conf inactive | SENP6 conf inactive | SENP7 conf 72.3 | Casp3 select inactive | Luc interf 61.4
COc1cc(OC)cc(-c2nc(-c3ccccc3)no2)c1	none
Cc1cc(N/C=C/C(=O)c2ccccc2)ccc1Br	SENP8 block-1 62.2, SENP6 inh 67.0, SENP7 inh 79.9 | SENP8 conf inactive | SENP6 conf inactive | SENP7 conf inactive | Casp3 select inactive | Luc interf inactive
O=C(Nc1ccc2c(c1)CCC2)c1ccc(F)cc1	SENP6 inh 87, SENP7 inh 87 | SENP8 conf 85 | SENP6 conf 84 | SENP7 conf 96 | Casp3 select 82 | Luc interf 80
O=C1C(Nc2ccccc2)=C(N2CCCCC2)C(=O)c2ccccc21	SENP8 block-1 59, SENP6 inh 86, SENP7 inh 61, SENP8 block-2 83 | SENP8 conf 63 | SENP6 conf 79 | SENP7 conf 58 | Casp3 select 95 | Luc interf inactive
